Assay results from ChEMBL document CHEMBL4613285 (ACS Med Chem Lett, 2020).
The source made the active and inactive calls. The calls are words filed in the database; no cut-off is given here.

Key:
MDR1 [1] = assay: Efflux ratio of apparent permeability from basolateral to apical over apical to basolateral side in MDCK-MDR1 cells incubated for 2 hrs by LC-MS/MS analysis; details: dog
[2] = Drug concentration in CD-1 mouse brain at 3 mg/kg, iv measured at 60 mins; assay type: ADME, organism-based; details: read-out: Ct
Outline: (§1)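 Male CD1 mice (n=2) dosed IV at 3 mg/kg; brain and plasma sampled at 8 and 60 min; values reported as mean ± standard error.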

[3] = molecular target: T1, Protein deacetylase HDAC6 (Mus musculus, UniProt Q9Z2V5); assay: Inhibition of HDAC6 in mouse N2A cells; assay type: cell-based
T1 sequence (Q9Z2V5 whole entry): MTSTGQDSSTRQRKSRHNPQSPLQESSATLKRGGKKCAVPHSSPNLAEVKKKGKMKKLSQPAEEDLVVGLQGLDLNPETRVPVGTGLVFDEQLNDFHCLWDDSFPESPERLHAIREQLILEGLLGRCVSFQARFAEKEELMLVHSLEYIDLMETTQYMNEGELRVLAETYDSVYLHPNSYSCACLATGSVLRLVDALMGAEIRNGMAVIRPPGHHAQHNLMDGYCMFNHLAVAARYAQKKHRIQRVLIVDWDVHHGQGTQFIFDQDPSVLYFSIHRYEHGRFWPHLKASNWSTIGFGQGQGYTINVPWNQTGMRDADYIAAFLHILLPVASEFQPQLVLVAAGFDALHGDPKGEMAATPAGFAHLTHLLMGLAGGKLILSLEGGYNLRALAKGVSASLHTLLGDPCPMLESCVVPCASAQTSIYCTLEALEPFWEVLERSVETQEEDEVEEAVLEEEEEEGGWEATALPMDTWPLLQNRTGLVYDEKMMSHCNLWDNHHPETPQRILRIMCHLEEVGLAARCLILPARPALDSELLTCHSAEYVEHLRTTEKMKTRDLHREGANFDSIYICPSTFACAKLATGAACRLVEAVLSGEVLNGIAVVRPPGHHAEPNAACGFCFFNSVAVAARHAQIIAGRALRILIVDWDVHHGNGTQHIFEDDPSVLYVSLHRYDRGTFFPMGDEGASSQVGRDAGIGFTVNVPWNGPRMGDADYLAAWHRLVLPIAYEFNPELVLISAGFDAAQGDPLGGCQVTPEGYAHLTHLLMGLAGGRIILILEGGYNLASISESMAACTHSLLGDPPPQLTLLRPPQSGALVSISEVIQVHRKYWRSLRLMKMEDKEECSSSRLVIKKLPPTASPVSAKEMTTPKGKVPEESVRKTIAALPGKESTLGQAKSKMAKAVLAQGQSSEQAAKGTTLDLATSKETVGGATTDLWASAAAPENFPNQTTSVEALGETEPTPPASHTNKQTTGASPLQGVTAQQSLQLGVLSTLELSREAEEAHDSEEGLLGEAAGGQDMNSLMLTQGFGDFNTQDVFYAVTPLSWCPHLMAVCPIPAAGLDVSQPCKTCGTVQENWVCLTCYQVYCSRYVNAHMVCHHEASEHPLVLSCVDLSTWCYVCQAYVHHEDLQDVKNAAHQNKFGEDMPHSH

[4] = AUC in CD-1 mouse at 3 mg/kg, iv; assay type: ADME, organism-based; details: in vivo
[5] = Metabolic stability in mouse Hepatocyte assessed as half life; assay type: ADME, cell-based; details: hepatocytes
[6] = Protein binding in mouse plasma; assay type: ADME, cell-free; details: read-out: PPB (converted)
[7] = Metabolic stability in mouse plasma assessed as half life; assay type: ADME, cell-free
[8] = Free drug concentration in mouse brain at 25 mg/kg measured at 8 mins; assay type: ADME, organism-based; details: in vivo
Outline: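 Free brain exposure calculated for 25 mg/kg from brain PK at 8 min and brain homogenate binding.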

[9] = Oral bioavailability in CD-1 mouse at 30 mg/kg; assay type: ADME, organism-based; details: in vivo
MDR1 [10] = assay: Efflux ratio of permeability in MDCK-MDR1 cells; assay type: ADME, cell-based, Canis lupus familiaris; details: dog
[11] = Drug concentration in CD-1 mouse plasma at 3 mg/kg, iv measured at 60 mins; assay type: ADME, organism-based; outline: as §1
[12] = Drug concentration in CD-1 mouse brain at 3 mg/kg, iv measured at 8 mins; assay type: ADME, organism-based; details: read-out: Ct; outline: as §1
[13] = Metabolic stability in mouse liver microsomes assessed as half life; assay type: ADME, Microsome
[14] = Protein binding in mouse plasma assessed as unbound fraction measured at initial point; assay type: ADME, cell-free
Outline: (§2)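 Unbound plasma level derived from total concentrations predicted for 10 mg/kg IP using IV PK data, corrected by measured mouse plasma protein binding; given at initial point and 1 h.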

[15] = Protein binding in mouse brain homogenate; assay type: ADME, tissue-based; details: read-out: PB (converted)
[16] = Volume of distribution at steady state in CD-1 mouse at 3 mg/kg, iv; assay type: ADME, organism-based; details: in vivo
Outline: (§3)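 Plasma PK in male CD1 mice (n=3, mean) after 3 mg/kg IV; vehicle 5% DMSO in 10% HP-β-CD in saline, pH adjusted with HCl; C0, C1h and Vss derived from plasma profile.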

[17] = Initial plasma concentration in CD-1 mouse at 3 mg/kg, iv measured at 0 mins; assay type: ADME, organism-based; outline: as §3
[18] = Protein binding in mouse plasma assessed as unbound fraction measured at 1 hr; assay type: ADME, cell-free; outline: as §2
[19] = Ratio of drug level in brain to plasma in CD-1 mouse at 3 mg/kg, iv measured after 8 mins; assay type: ADME, organism-based; details: brain and plasma, read-out: BPR; outline: as §1
[20] = molecular target: T1, Protein deacetylase HDAC6; assay: Inhibition of HDAC6 in mouse N2A cells assessed as increase in alpha tubulin acetylation; assay type: cell-based
Outline: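 N2a cells; α-tubulin acetylation read out; 10-dose EC50 mode, singlet, 3-fold serial dilutions from 100 μM top concentration.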

[21] = Ratio of drug level in brain to plasma in C57BL/6 mouse at 3 mg/kg, iv measured after 8 mins by LC-MS/MS analysis; details: brain and plasma
[22] = AUC in CD-1 mouse at 30 mg/kg, po; assay type: ADME, organism-based; details: in vivo
[23] = Initial plasma concentration in CD-1 mouse at 30 mg/kg, po measured at 0 mins; assay type: ADME, organism-based; details: read-out: C0
Outline: (§4)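 Plasma PK in male CD1 mice (n=3, mean) after 30 mg/kg oral dosing; formulation 5% DMSO in 10% HP-β-CD in saline, pH adjusted with HCl; C0 and C1h from plasma profile.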

[24] = Plasma concentration in CD-1 mouse at 30 mg/kg, po measured at 1 hr; assay type: ADME, organism-based; outline: as §4
[25] = Plasma concentration in CD-1 mouse at 3 mg/kg, iv measured at 1 hr; assay type: ADME, organism-based; outline: as §3
[26] = Half life in CD-1 mouse at 3 mg/kg, iv; assay type: ADME, organism-based; details: in vivo
Histone deacetylase 1 = Histone deacetylase 1 (Mus musculus, UniProt O09106); assay: Inhibition of HDAC1 in mouse N2A cells; assay type: cell-based
[27] = Half life in CD-1 mouse at 30 mg/kg, po; assay type: ADME, organism-based; details: in vivo
[28] = Drug concentration in CD-1 mouse plasma at 3 mg/kg, iv measured at 8 mins; assay type: ADME, organism-based; outline: as §1
[29] = Ratio of drug level in brain to plasma in CD-1 mouse at 3 mg/kg, iv measured after 60 mins; assay type: ADME, organism-based; details: brain and plasma, read-out: BPR; outline: as §1
[30] = molecular target: T2, Protein deacetylase HDAC6 (Mus musculus) (UniProt Q9Z2V5); assay: In vivo inhibition of HDAC6 in C57BL/6 mouse cortex assessed as increase in alpha tubulin acetylation at 20 mg/kg, ip administered bid with interval of 4 hrs and measured after 1.5 hrs of last dosage by Western blot analysis; assay type: functional, organism-based
T2 sequence (whole entry): T1 sequence (Q9Z2V5 whole entry)
Outline: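 Adult male C57BL/6 mice got two IP injections of 20 mg/kg, 4 h apart, and were killed 1.5 h after the second. Cortical homogenates were Western blotted (n = 3–4 per group) for acetylated α-tubulin/total tubulin densitometric ratio, normalized to vehicle-treated baseline (100%). Mean and standard deviation are reported; significance versus vehicle at p < 0.05 or p < 0.01.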

Mus musculus = species on record: Mus musculus; assay: Selectivity index, ratio of IC50 for HDAC1 in mouse N2A cells to IC50 for HDAC6 in mouse N2A cells; assay type: cell-based

Histone deacetylase 1, sequence (O09106 whole entry): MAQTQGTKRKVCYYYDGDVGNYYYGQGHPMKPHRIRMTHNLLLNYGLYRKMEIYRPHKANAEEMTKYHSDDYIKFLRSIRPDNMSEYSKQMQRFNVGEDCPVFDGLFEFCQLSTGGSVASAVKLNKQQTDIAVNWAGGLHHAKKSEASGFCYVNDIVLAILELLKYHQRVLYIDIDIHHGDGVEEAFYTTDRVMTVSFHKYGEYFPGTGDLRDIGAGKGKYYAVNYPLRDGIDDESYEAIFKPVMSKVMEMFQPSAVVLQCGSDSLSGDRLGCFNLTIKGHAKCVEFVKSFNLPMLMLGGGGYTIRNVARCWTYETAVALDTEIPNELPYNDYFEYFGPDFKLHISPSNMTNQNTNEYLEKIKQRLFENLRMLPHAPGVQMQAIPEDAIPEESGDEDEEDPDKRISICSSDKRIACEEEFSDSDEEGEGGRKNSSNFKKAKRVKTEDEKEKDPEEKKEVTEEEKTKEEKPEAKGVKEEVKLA

Row | concentration at 1 h [2] | IC50 [3] | efflux ratio (MDR1 [10]) | concentration at 1 h [11] | concentration at 8 min [12] | Kp at 8 min [19] | EC50 [20] | IC50 (Histone deacetylase 1) | concentration at 8 min [28] | Kp at 1 h [29] | Activity [30] | Structure (SMILES) | Ratio IC50 (Mus musculus) | further results
1 | 17.5 ng/g | 0.0044 µM | 9.83 | 20.3 ng/mL | 40.5 ng/g | 0.15 | 0.145 µM | 8.1 µM | 274 ng/mL | 0.86 | – | CN1CCc2c(c3ccccc3n2Cc2ccc(C(=O)NO)cc2)C1 [TUBASTATIN A] | – | efflux ratio at 2 h (MDR1 [1]): 9.83; AUC [4]: 227 ng·h/mL; half-life [5]: > 60 min; fraction unbound [6]: 0.34; half-life [7]: 30 min; Drug uptake(free) [8]: 0.1 µM; bioavailability [9]: 5.9%; half-life [13]: > 60 min; C0(unbound) [14]: 3770 nM; fraction unbound [15]: 0.094; Vdss [16]: 4.14 L/kg; C0 at 0 h [17]: 1240 ng/mL; Cp(f) [18]: 90 nM; Kp at 8 min [21]: 0.15; AUC [22]: 134 ng·h/mL; concentration at 0 h [23]: 135 ng/mL; concentration at 1 h [24]: 41.9 ng/mL; concentration at 1 h [25]: 29.7 ng/mL; t1/2 [26]: 21 min; half-life [27]: 51.6 min
2 | 30.5 ng/g | 0.0455 µM | 0.51 | 6 ng/mL | 354 ng/g | 1.03 | 0.932 µM | 6.86 µM | 345 ng/mL | 5.08 | Active | O=C(NO)c1ccc(Cn2cccn2)cc1 | 150 | –
3 | 7.6 ng/g | 0.0097 µM | 1.05 | 0.8 ng/mL | 944 ng/g | 6.21 | 0.25 µM | 5.54 µM | 152 ng/mL | 9.5 | Active | O=C(NO)c1ccc(CN2CCc3ccc(F)cc32)cc1 | 571 | –
